Shown are actives, neighbours in structure and some others; about 1.8% of the full set was active somewhere.
STAT1 blocker = inhibitors of IFN-gamma induced STAT1 signaling; NIH 3T3 STAT1-luciferase reporter, luminescence; inhibition, % at 5.5 µM; hit rate 0.35% among 200,000; AID 920;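 active = inhibition above a set limit, the mean inhibition across all tested compounds plus 3 SD, cut at about 34% in these data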
STAT3 act-1 = activators of IL-6 induced STAT3 signaling | U3A cells, IL-6 STAT3-luciferase reporter, luminescence; 100% = signal with IL-6 EC80 alone | activation (% of control), % at 5.6 µM | hit rate 0.91% among 190,000 | AID 871;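 active = activation above the screen-wide mean of compound activation plus 3 SD, cut at about 130% in these data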
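Material: STAT1-lacking human U3A cells, STAT3 luciferase reporter | Benchmarks: IL-6-only wells as 100% reference | Probe or stimulus: IL-6 (33 ng/mL) | Timing: Compound 1 h, then IL-6 6 h at 37 °C | Detection: Luminescence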
TRAIL sens C8 = sensitizes caspase-8 expressing cells to TRAIL; NB7+C8 cells + TRAIL, ATPlite viability luminescence; inhibition (viability loss, TRAIL sensitization), % at 10 µM; hit rate 1% among 360,000; AID 624354;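 active = compounds causing at least 50% loss of cell viability in the single-dose screen, relative to plate controls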
STAT3 inh = reduces IL-6 driven STAT3 reporter signal | U3A cells, IL-6 STAT3-luciferase reporter, luminescence; host cell line lacks STAT1 | inhibition, % at 5.5 µM | hit rate 0.89% among 190,000 | AID 862;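 active = inhibition above the mean inhibition across all screened compounds plus 3 SD, cut at about 44% in these data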
PPC-1+TRAIL kill = compounds killing PPC-1 cancer cells with TRAIL present (potentiator screen, no TRAIL-free arm); PPC-1 cells + TRAIL, ATPLite viability luminescence; cell killing (% activity), % at 4 µM or 5 µM; hit rate 0.41% among 220,000;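 active = cell killing above 50% in the first pass at 4 µM, then a duplicate retest at 5 µM averaging 50% or more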
STAT3 act-2 = STAT3 activation, confirmation assay. shares compounds with STAT3 act-1. U3A STAT3-luciferase reporter, IL-6 potentiation, luminescence; U3A cells lack STAT1; 100 means same as IL-6 alone. potentiation (% of control), % at 5.7 µM. hit rate 64% among 1,200;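 active = percent activation of the STAT3 luciferase reporter above a set limit taken from the earlier primary screen, cut at about 130% in these data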
NFkB act 2 = activates NF-kappaB, counter-screen to STAT3 activators. shares compounds with STAT3 act-1. human cells, NF-kappaB reporter activation. activation (% of control), % at 5.7 µM. hit rate 11% among 1,200. AID 1309; in the data active = activation above about 120%;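 note: reporter induced by TNF-alpha stimulation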
STAT1 act STAT3c = counter-screen for STAT3 activators: STAT1 activation | shares compounds with STAT3 act-1 | activation (% of control), % at 5.7 µM | NIH 3T3 STAT1-luciferase reporter, IFN-gamma, luminescence | hit rate 13% among 1,200;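 active = activation above the solvent-only control well mean plus 3 SD, set per screening run, cut at about 120% in these data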
Large screens that a line does not name were inactive (follow-up assays come after a bar, where shown).

Nc1nonc1-n1nnc(C(=O)N/N=C/c2cccc(Cl)c2Cl)c1CN1CCCC1	none (no result: STAT1 blocker, STAT3 act-1, STAT3 inh, PPC-1+TRAIL kill)
N#Cc1nc(-c2ccccc2)oc1N1CCC(C(N)=O)CC1	none (no result: STAT1 blocker, STAT3 act-1, STAT3 inh, PPC-1+TRAIL kill)
Nc1ccc(C(=O)OCCCc2nc3cc4ccccc4cc3[nH]2)cc1	none (no result: STAT1 blocker, STAT3 act-1, STAT3 inh)
O=C1C2C3C=CC(C3)C2C(=O)N1CNc1ccccn1 (stereo not given)	STAT3 act-1 140 | STAT3 act-2 inactive | NFkB act 2 inactive | STAT1 act STAT3c inactive
O=C(N/N=C/c1cccs1)c1cc(-c2ccncc2)nc2ccccc12	STAT3 act-1 138.4 | STAT3 act-2 inactive | NFkB act 2 125.1 | STAT1 act STAT3c inactive
CCOc1ccc(N/C=C\C(=O)c2ccc3c(c2)OCO3)cc1	none (no result: PPC-1+TRAIL kill)
O=C(/C(=C/c1ccc(Cl)cc1)c1nc2ccccc2[nH]1)c1cccs1	none
C/C(=N\NS(=O)(=O)c1ccccc1)c1cc(Cl)cc(Cl)c1O	none
CN(O)/C=C1\C(=O)Nc2ccccc21	STAT3 act-1 142 | STAT3 act-2 inactive | NFkB act 2 inactive | STAT1 act STAT3c inactive
Cc1cccc(Nc2nnc(SC/C(O)=C(\C#N)c3nc4ccccc4[nH]3)s2)c1C	STAT3 act-1 148 | STAT3 act-2 145 | NFkB act 2 inactive | STAT1 act STAT3c inactive
CCCNC(=O)Cn1c2ccccc2c2nc(=O)cc(C)n21	STAT3 act-1 170 | STAT3 act-2 158 | NFkB act 2 inactive | STAT1 act STAT3c inactive
CC1CCCCC1NC(=O)CN1C(=O)NC(C)(c2cc(F)ccc2F)C1=O (stereo not given)	none (no result: STAT1 blocker, STAT3 act-1, STAT3 inh, PPC-1+TRAIL kill)
O=c1cc(-c2ccccc2)[nH]n1-c1nc2ccccc2[nH]1	STAT3 act-1 155 | STAT3 act-2 141 | NFkB act 2 157 | STAT1 act STAT3c 141
Cc1nc(NC(=O)c2cccs2)ccc1Br	none
COc1cccc(N2CC(C(=O)Nc3nnc(SCC(=O)Nc4ccc(NC(C)=O)cc4)s3)CC2=O)c1 (stereo not given)	none (no result: STAT1 blocker, STAT3 act-1, STAT3 inh, PPC-1+TRAIL kill)
COc1cc([C@@H]2c3cc4c(cc3[C@H](O)[C@H]3COC(=O)[C@H]23)OCO4)cc(OC)c1OC	STAT3 act-1 152.3 | STAT3 act-2 inactive | NFkB act 2 163.9 | STAT1 act STAT3c inactive
CC(=O)Nc1ccc(NC(=O)c2ccnn2C)cc1	none (no result: STAT1 blocker, STAT3 act-1, STAT3 inh, PPC-1+TRAIL kill)
N#CC1=C(N)Oc2n[nH]c(-c3cccs3)c2C1c1cccs1 (stereo not given)	STAT3 act-1 176 | STAT3 act-2 inactive | NFkB act 2 inactive | STAT1 act STAT3c inactive
COc1ccc(NC(=O)C(=O)N2N=C3CCCCC3C2(O)C(F)(F)F)cc1 (stereo not given)	none
COc1ccccc1/C=N/NC(=O)C1=NNC(c2ccccc2)(c2ccccc2)C1	STAT3 act-1 149 (no result: TRAIL sens C8) | STAT3 act-2 inactive | NFkB act 2 inactive | STAT1 act STAT3c inactive
N/C(=N\NC(=O)c1cccc(F)c1)c1cc2ccccc2oc1=O	none (no result: STAT1 blocker, STAT3 act-1, STAT3 inh)
Oc1ccccc1/C=N/Nc1cccc2cccnc12	STAT3 act-1 162 | STAT3 act-2 164 | NFkB act 2 inactive | STAT1 act STAT3c inactive
COc1ccccc1-c1cc(C(=O)N/N=C/c2cccs2)c2ccccc2n1	STAT3 act-1 138.7 | STAT3 act-2 137.9 | NFkB act 2 inactive | STAT1 act STAT3c inactive
COc1ccc(Nc2nc(C)cc(C)c2C#N)cc1	STAT3 act-1 137 | STAT3 act-2 150 | NFkB act 2 inactive | STAT1 act STAT3c inactive
Clc1cccc(/C=N/Nc2nnc(Cl)c3ccccc23)c1	STAT3 act-1 140 | STAT3 act-2 inactive | NFkB act 2 inactive | STAT1 act STAT3c inactive
Cc1cccc(C)c1Nc1nnc(SC/C(O)=C(\C#N)c2nc3ccccc3[nH]2)s1	STAT3 act-1 143 | STAT3 act-2 152 | NFkB act 2 inactive | STAT1 act STAT3c inactive
